# Laboratory results from PMC3553987 (Nucleic Acids Research, 2012).
# What was measured:
# P-STAT1 = target: T1, P-STAT1 (Homo sapiens, UniProt P42224); assay: TIRF-PBM: inhibition of P-STAT1 equilibrium binding to DNA array; conditions: 20 µM compound, 50 nM P-STAT1
# T1 sequence (P42224 1-750): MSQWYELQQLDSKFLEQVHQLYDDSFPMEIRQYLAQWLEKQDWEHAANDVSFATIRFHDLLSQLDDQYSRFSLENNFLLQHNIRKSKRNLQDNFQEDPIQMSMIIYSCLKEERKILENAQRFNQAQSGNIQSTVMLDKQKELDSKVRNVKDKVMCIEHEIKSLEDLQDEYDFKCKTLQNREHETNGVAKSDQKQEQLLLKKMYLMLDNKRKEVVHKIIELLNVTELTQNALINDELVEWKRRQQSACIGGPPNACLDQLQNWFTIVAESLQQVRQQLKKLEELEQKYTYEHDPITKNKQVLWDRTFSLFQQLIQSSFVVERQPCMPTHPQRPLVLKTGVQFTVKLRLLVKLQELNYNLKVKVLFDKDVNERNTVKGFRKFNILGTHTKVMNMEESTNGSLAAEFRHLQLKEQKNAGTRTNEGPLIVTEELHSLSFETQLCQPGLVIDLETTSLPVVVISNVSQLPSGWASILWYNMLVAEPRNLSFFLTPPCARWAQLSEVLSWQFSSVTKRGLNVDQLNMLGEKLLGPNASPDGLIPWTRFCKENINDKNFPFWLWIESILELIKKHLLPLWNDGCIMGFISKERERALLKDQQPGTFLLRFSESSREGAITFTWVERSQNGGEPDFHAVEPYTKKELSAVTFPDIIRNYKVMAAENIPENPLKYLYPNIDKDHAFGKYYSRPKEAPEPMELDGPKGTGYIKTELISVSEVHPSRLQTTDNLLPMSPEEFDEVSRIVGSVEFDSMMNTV
# Procedure, shortened: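 Phosphorylated STAT1 (50 nM), amine-labelled with DyLight dyes, with test compound (20 μM final, from 5 mM DMSO stock). Flowed >30 min at 25°C over dsDNA hydrogel microarray; TIRF read, 20 s exposures. Intensities from 5–10 replicate spots, binned as GAS palindrome with 3-nt spacer, half-GAS, or absent/misspaced GAS.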
# STAT3 = conditions: STAT3, at this concentration (20 µM), in cells and in vivo; cited from earlier work
# Myc/Max [1] = conditions: read-out: reported IC50; obtained with a cognate-binding site; cited from earlier work
# Myc/Max [2] = target: Myc/Max (Homo sapiens, UniProt P01106); assay: TIRF-PBM: inhibition of Myc/Max equilibrium binding to DNA array; conditions: 50 μM Mycro3, 10 nM Myc/Max
# Chain of Myc/Max (Homo sapiens, UniProt P01106) (P01106 whole entry): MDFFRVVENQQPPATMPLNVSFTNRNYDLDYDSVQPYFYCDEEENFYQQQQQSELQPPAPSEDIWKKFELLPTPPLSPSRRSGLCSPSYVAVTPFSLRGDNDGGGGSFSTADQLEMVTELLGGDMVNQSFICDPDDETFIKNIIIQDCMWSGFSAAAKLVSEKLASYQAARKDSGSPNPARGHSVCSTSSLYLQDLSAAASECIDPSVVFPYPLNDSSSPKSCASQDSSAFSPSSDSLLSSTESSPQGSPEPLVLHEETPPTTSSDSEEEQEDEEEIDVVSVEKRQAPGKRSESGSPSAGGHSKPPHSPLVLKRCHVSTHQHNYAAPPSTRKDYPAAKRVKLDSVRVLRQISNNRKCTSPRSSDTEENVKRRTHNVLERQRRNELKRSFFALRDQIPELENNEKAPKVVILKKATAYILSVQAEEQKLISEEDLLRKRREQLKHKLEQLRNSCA
# Procedure, shortened: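 DyLight-labelled Myc/Max (His-tagged c-Myc and Max expressed separately in E. coli, then denatured and renatured together) with test compound (5 mM DMSO stock, 50 μM final). Equilibrium intensity from 5–10 replicate spots; E-box consensus vs mutated/absent bins compared by two-tailed t-test with Welch's correction.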
adjusted binding intensity at 'Half Sites' (P-STAT1) [%],adjusted binding intensity at 'Poor Affinity' sites (P-STAT1) [%],"average adjusted binding intensity at 'High Affinity' sites, % of the no-inhibitor control (P-STAT1) [%]",fold reduction in binding at 'High Affinity' sites (P-STAT1) [fold],"Myc/Max binding intensity at 'high affinity' sites, % signal (Myc/Max [2]) [%]",Myc/Max binding signal at weaker affinity sites (Myc/Max [2]) [%],Structure (SMILES),"DNA binding, % of normal activity (STAT3) [%]",IC50 (Myc/Max [1]) [µM]
59.4 ± 15.5,42.4 ± 13.1,12.6 ± 4.9,~8,–,–,CC(=O)c1cccc2c1C(=O)c1cccc(O)c1C2=O [LLL3],~40,–
–,–,–,–,68.5 ± 10.6,66.2 ± 23.7,CCOC(=O)c1cnn(-c2ccccc2)c1NC(=O)c1cc2nc(-c3ccco3)cc(C(F)(F)Cl)n2n1 [Mycro3],–,40 ± 13
